Assay outcomes from PubChem BioAssay.
SKN-1 inh: C. elegans SKN-1 inhibition; AID 624304; 360,000 tested, 0.49% active; C. elegans VP596 Pgst-4::GFP/RFP ratio, acrylamide-induced, 24 h; inhibition, % at 21.8 µM;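 active = interference check ratio from 0.5 to 1.5 plus GFP to RFP signal ratio inhibition reaching or exceeding a fixed threshold, cut at about 30% in these data, passing the limit was not always enough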
MT1-MMP act inh: MT1-MMP (human) activation inhibition. P50281. AID 651647. HT1080 RFP-PRO-GFP cells, GFP/RFP ratio fluorescence, overnight; percent of plate control window, DMSO zero. GFP/RFP ratio change, % at 20 µM. 360,000 tested, 0.061% active;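 active = GFP/RFP ratio change of at least 30% with cell ATP level not reduced by more than half and red fluorescence within 50% of control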
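system = RFP-PRO-GFP reporter HT1080 cells | dosing = 20 µM single dose, 1% DMSO | timing = overnight cell settling, then overnight compound exposure, 37 °C, 5% CO2 | read-out basis = GFP/RFP fluorescence ratio | controls = DMSO and RFP-L50D-GFP cell wells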
eLon inh: E. coli protease La inhibition | purified E. coli Lon protease, fluorescence polarization | AID 602123 | inhibition, % at 7.94 µM | P0A9M0 | 360,000 tested, 0.42% active; in the data active = inhibition above about 13%, passing the limit was not always enough;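 note: 0% = enzyme with probe and DMSO and 100% = no enzyme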
TbMetRS inhib: blocks T. brucei methionyl-tRNA synthetase activity; AID 624268; 360,000 tested, 0.4% active; purified T. brucei MetRS, ATP depletion, Kinase-Glo luminescence; inhibition, % at 11.9 µM;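 active = inhibition above a per-plate cutoff of the control wells' mean inhibition plus 3 SD, cut at about 5.5% in these data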;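 note: 0% = DMSO wells median and 100% = median of wells with control inhibitor compound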
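Test system: purified T. brucei MetRS enzyme. Also added: ATP, methionine and E. coli bulk tRNA substrates. Compound: 11.9 µM single point. Schedule: 15 min enzyme-compound preincubation, 2 h reaction, 10 min detection, 25 °C. Signal: luciferase luminescence of residual ATP, Kinase-Glo. Evaluation: percent inhibition versus plate control medians. Controls: DMSO wells, low control.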
hiPSC survival: increases survival of single human iPS cells | AID 602274 | survival enhancement, % at 20 µM | 360,000 tested, 0.044% active | hiPSC single-cell survival, ATPlite luminescence; 100% = ROCK inhibitor wells, 0% = DMSO; in the data active = survival enhancement above about 18%;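 note: cells exposed to compounds for 16 hours before the ATP read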
PREPL inhibitor: inhibits the human prolyl oligopeptidase-like enzyme | Q4J6C6 | recombinant PREPL, fluorescence polarization activity-based probe | inhibition, % at 5.96 µM | 320,000 tested, 0.68% active | AID 2751; in the data active = inhibition above about 43%;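 note: 0% = enzyme with DMSO and 100% = wells lacking enzyme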
Target sequence (Q4J6C6 whole entry, looked up): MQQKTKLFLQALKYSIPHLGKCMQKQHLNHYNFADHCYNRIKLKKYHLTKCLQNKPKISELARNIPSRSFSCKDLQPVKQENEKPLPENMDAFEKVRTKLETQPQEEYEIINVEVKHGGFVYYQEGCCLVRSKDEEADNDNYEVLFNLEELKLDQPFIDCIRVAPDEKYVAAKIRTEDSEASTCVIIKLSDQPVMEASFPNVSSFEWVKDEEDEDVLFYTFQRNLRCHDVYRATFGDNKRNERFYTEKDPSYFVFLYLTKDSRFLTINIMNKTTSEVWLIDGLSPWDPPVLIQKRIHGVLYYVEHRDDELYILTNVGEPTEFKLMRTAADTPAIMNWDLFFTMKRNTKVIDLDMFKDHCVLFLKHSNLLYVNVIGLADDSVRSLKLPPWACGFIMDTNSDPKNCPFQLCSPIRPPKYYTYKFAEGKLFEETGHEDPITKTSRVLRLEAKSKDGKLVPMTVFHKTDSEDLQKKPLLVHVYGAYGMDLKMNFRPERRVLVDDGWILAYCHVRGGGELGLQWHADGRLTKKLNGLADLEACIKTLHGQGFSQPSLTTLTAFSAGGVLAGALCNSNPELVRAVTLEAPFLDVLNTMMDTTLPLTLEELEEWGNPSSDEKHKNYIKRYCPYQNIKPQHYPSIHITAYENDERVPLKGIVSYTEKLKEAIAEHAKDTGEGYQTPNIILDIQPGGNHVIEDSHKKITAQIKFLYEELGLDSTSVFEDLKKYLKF
E coli Lon conf: E. coli Lon inhibition confirmation. shares compounds with eLon inh. purified E. coli Lon, fluorescence polarization. inhibition, % at 7.94 µM. 1,400 tested, 31% active; in the data active = inhibition above about 16%;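 note: 0% = enzyme with probe and DMSO and 100% = no enzyme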
The depositor's hits bear a star; · = no result given; + = active, no number. An excerpt weighted towards active compounds, which were near 1.8% of everything screened.

SMILES | SKN-1 inh | MT1-MMP act inh | eLon inh | TbMetRS inhib | hiPSC survival | PREPL inhibitor | E coli Lon conf
COc1cccc(/C=N/NC(=O)CCn2c3ccccc3c3ccccc32)c1 | 4.0 | 2.8 | 2.9 | -0.6 | 8.4 | 0.2 | ·
O=C(NCc1ccc(N2CCCC2=O)cc1)Nc1cccc(Cl)c1 | 3.5 | -4.7 | -3.3 | -0.1 | 0.9 | 13.4 | ·
CCCCS(=O)(=O)Nc1ccc(N2CCOCC2)c(S(=O)(=O)N2CCOCC2)c1 | -12.0 | -4.9 | 19.2* | 0.2 | 0.5 | -2.4 | 4.9
CN=c1scc(-c2cccs2)n1/N=C/c1ccc(O)c(O)c1O | 2.3 | -6.3 | 28.2* | -1.7 | -4.8 | 30.8 | 14.3
COc1cc2c(cc1OC)-c1cc3ccc4c(c3c[n+]1CC2)OCO4 | -3.6 | -95.5 | 156.3* | 0.0 | -0.1 | 4.7 | 106.3*
CCOc1ccc(N=Cc2ccc(N(C)C)cc2)c(O)c1 | 50.6* | 5.1 | 125.7* | 0.0 | 0.1 | · | 78.2*
CC(C)C[C@@H](CNCC(=O)[C@H](Cc1ccccc1)NC(=O)c1[nH]cnc1C(=O)N[C@@H](C)CN)NC(=O)c1nc[nH]c1C(=O)N[C@@H](CC(=O)O)C(=O)O | 8.0 | -0.1 | 6.1 | -0.2 | 0.3 | · | ·
CCOc1ccc(NC(=O)Nc2ccc3nsnc3c2)cc1 | -2.7 | 1.8 | -0.1 | -0.2 | 1.8 | 17.1 | ·
COCCn1c(SCC(=O)Nc2cc(C)cc(C)c2)nnc1C(C)C | -35.6 | 4.1 | -1.1 | -0.4 | 1.6 | 14.6 | ·
COc1cccc(CN(C)C(=O)c2cc(-c3ccc(OC)c(OC)c3)nc3ccccc23)c1 | 3.7 | 1.1 | 20.2* | -0.6 | 1.1 | · | -1.9
O=C1Nc2ccccc2/C1=N\N=C\c1ccc(O)c(O)c1 | 1.2 | -2.5 | 4.9 | 1.0 | 0.6 | 2.0 | ·
Cc1sc2ncn(CC(=O)NCC(=O)N3CCN(c4ccccc4F)CC3)c(=O)c2c1C | -4.9 | 0.9 | 19.4* | -0.5 | -0.6 | 1.2 | -29.1
CC(C)OCC(O)CS(=O)Cc1ccccc1 (centres undefined) | 20.5 | 6.2 | 0.8 | -0.2 | 1.4 | 1.5 | ·
CC1CCCN(C(=O)C(=O)c2cn(CC(=O)N3CCCCCC3)c3ccccc23)C1 (centres undefined) | 12.3 | -3.6 | 20.6* | -0.5 | -0.5 | 1.6 | 9.6
CCCn1c(=S)[nH]c2cc(C(=O)N3CCN(C)CC3)ccc2c1=O | 11.1 | 2.0 | 13.7* | 0.5 | -0.3 | · | 1.9
Cc1ccc(CN2C(=O)CCC2C(=O)NCc2ccccc2Cl)cc1 (centres undefined) | -0.7 | -0.3 | -7.1 | -0.1 | -0.3 | -0.4 | ·
CCOC(=O)C(=COC(=O)c1ccccc1)NC(=O)Cc1ccccc1 | -6.9 | -0.7 | -5.7 | -0.2 | -1.1 | · | ·
CCc1cc[n+](-c2nc([O-])sc2C=O)cc1 | 0.3 | -35.1 | 40.1* | -1.1 | 0.9 | 15.5 | 7.7
COc1cccc(-c2ccc3c(c2)O[C@H](CN(C)C(=O)c2ccccc2F)[C@H](C)CN([C@H](C)CO)S3(=O)=O)c1 | -5.9 | -6.2 | 1.3 | 1.1 | 1.3 | · | ·
CCSC1=N/C(=C\c2ccc(-c3ccccc3[N+](=O)[O-])o2)C(=O)S1 | -5.6 | -19.6 | 37.3* | -0.8 | 1.8 | 11.7 | -6.7
COc1ccccc1N(C(=O)CNC(=O)c1ccco1)C(C(=O)NC1CCCCC1)c1ccncc1 (centres undefined) | 33.4 | -3.8 | -10.0 | 0.1 | 1.2 | 10.9 | ·
CC1CCc2sc(C(=O)N(C)CC(=O)Nc3cccc(F)c3)cc2C1 (centres undefined) | 0.2 | -0.4 | 16.1* | -0.1 | -0.4 | -6.5 | -3.7
Cc1ccc(S(=O)(=O)N(C)CCCC(=O)Nc2ccc(C)cc2C)cc1 | 8.7 | -4.4 | -12.6 | -0.3 | -1.3 | 4.5 | ·
COc1ccccc1C1(CC(=O)N2CCOCC2)CCOC(C(C)C)C1 (centres undefined) | 10.8 | -1.1 | 5.9 | -0.9 | 2.3 | 20.6 | ·
COC(=O)[C@H](C)NC(=O)NCCC1=CCCCC1 | -8.9 | -4.8 | 23.7* | -0.3 | 0.8 | -0.2 | 8.8
SMILES | SKN-1 inh | MT1-MMP act inh | eLon inh | TbMetRS inhib | hiPSC survival | PREPL inhibitor | E coli Lon conf
Cc1ccc(C)c(S(=O)(=O)N2CCN(C(=O)c3ccc(N4CCCC4)c([N+](=O)[O-])c3)CC2)c1 | -9.0 | -2.7 | 9.0 | -0.5 | -0.2 | 9.7 | ·
O=CNc1cc(-c2ccoc2)cn2c(-c3ccc(F)cc3)cnc12 | 2.6 | -10.8 | -33.6 | 0.0 | 1.6 | · | ·
Cc1cc(/C=N/NC(N)=S)c(O)c(/C=N/NC(N)=S)c1 | -7.1 | -122.3 | + | 0.2 | 0.8 | 6.7 | 189.3*
OCCN(CCO)c1nc(N2CCCCC2)c2nc(N(CCO)CCO)nc(N3CCCCC3)c2n1 | -28.8 | -58.9 | 147.9* | -1.4 | 1.7 | 22.3 | 159.1*
COCCNC(=O)NC(=O)CN1CCCc2ccccc21 | 8.9 | -14.6 | 48.0* | -0.6 | 1.4 | 12.0 | 6.5
Cc1ccc(S(=O)(=O)CNC(=S)c2ccc3ccccc3c2)cc1 | 0.9 | -9.5 | 19.9* | -0.2 | 1.5 | -88.6 | 12.4
CCOc1ccc(N=Cc2ccc([N+](=O)[O-])cc2)c(O)c1 | 21.4 | 1.8 | 43.0* | -0.1 | -2.2 | · | 1.4
CCN(CC)S(=O)(=O)c1cccc(C(=O)NNC(=O)C2=NN(c3ccccc3)C(=O)CC2)c1 | 17.5 | -2.0 | -2.8 | -0.2 | -0.6 | 1.0 | ·
O=C(O)/C=C/C(=O)Nc1ccc(O)cc1 | 3.0 | -87.4 | 120.5* | 1.0 | -0.5 | 22.5 | 0.5
N#CC(CCc1ccc([N+](=O)[O-])cc1)(CCc1ccc([N+](=O)[O-])cc1)C(N)=O | 17.7 | -1.0 | 51.5* | 0.5 | -2.7 | · | 30.9*
Cc1ccc(CNC(=O)c2ccc(Cn3nc(C)cc3C)o2)cc1 | 16.1 | 3.9 | 9.6 | -0.3 | -0.1 | -4.6 | ·
O=c1[nH]c(-[n+]2ccccc2)c(/C=N/NC([S-])=Nc2ccccc2)s1 | -0.1 | -105.6 | 94.1* | 0.2 | -0.5 | 21.9 | 2.2
Cc1cc[n+](-c2[nH]c(=O)sc2/C=N/NC([S-])=Nc2ccccc2)cc1 | -17.9 | -58.7 | 63.3* | -0.6 | 0.6 | 11.8 | 53.4*
O=C1/C(=C\c2ccncc2)CCc2ccccc21 | -2.7 | 3.3 | -6.3 | -0.3 | -0.7 | 6.5 | ·
COc1ccccc1C(=O)Oc1ccc2c(c1)O/C(=C\c1ccncc1)C2=O | 1.0 | -15.1 | 27.7* | -0.8 | -0.2 | -2.4 | 49.3*
CCc1ccc[n+](-c2[nH]c(=O)sc2/C=N/NC([S-])=Nc2ccccc2)c1 | -18.5 | -81.8 | 104.8* | 0.0 | 1.7 | 4.7 | 129.5*
Oc1ccccc1-c1csc(-c2ccccc2)n1 | 19.4 | -16.4 | -1.1 | -1.1 | 0.8 | -9.1 | ·
CCN1C(=O)CC(C(C)C)N(C2CCCC2)c2nc(Nc3ccc(C(=O)NC4CCN(C)CC4)cc3OC)ncc21 (centres undefined) | 18.8 | 6.0 | 5.0 | 0.5 | -2.7 | · | ·
